Activity calls are given as the source filed them. The rule behind the calls is not given here.
Key:
BT-474 [1] = experiment: Cytotoxicity against human BT-474 cells assessed as reduction in cell viability incubated for 48 hrs by MTT assay; format: functional, cell-based; conditions: BT-474, 48 h
In short: (§1)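 Cells plated at 3000-4500 per well and treated after 24 h. DMSO stocks (20 mM) were diluted in medium to final DMSO <0.1%, twofold series […], 48 h. MTT (0.5 mg/mL) was added for 4 h, formazan dissolved in DMSO, absorbance read at 570 nm.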

BT-474 [2] = experiment: Induction of apoptosis in human BT-474 cells assessed as chromatin condensation at 0.5 to 2.5 uM incubated for 24 hrs by DAPI staining based DAPI staining based confocal microscopic analysis; format: functional, cell-based; conditions: dose microM 0.5-2.5, time 24.0 hrs
BT-474 [3] = experiment: Induction of apoptosis in human BT-474 cells assessed as non-uniform distribution of chromatin incubated for 48 hrs by acridine orange/ethidium bromide double staining-based fluorescence microscopic analysis; format: functional, cell-based; conditions: dose microM 0.5-2.5, time 48.0 hrs
In short: (§2)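 Plated at 5×10^4 cells/well, treated after 24 h and held 48 h at 37 °C, 5% CO₂. Acridine orange and ethidium bromide (10 µg/mL each) added in equal volumes, then cells viewed by fluorescence microscopy at 200x.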

BT-474 [4] = experiment: Cell cycle arrest in human BT-474 cells assessed as decrease in G0/G1 accumulation in phase at 2.5 uM by propidium iodide staining based flow cytometry(reference value: 60.53%); format: functional; parameters: scale not given: the % may be the effect or the level left
In short: (§3)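 Seeded at 1 x 10⁵ cells/well, after 24 h serum-starved 6 h to synchronize, then returned to FBS-containing medium and treated at 0.5, 1 and 2.5 μM. Harvested cells were PBS-washed, fixed in ice-cold 70% ethanol, stained with propidium iodide (50 μg/mL) plus RNase A for 20 min at 37 °C in the dark. About 10,000 events analysed by flow cytometry.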

BT-474 [5] = experiment: Induction of mitochondrial membrane potential loss in human BT-474 cells assessed as depolarized cell population (P2) at 1 uM incubated for 48 hrs by JC1 staining based flow cytometry (reference value: 0.48 %); format: functional
In short: (§4)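 Cells (1x10⁶/mL) adhered overnight, then exposed to 0.5, 1 and 2.5 μM for 48 h. Collected, PBS-washed, incubated with JC-1 dye (1 μM) for 30 min at 37 °C, washed twice, trypsinized, centrifuged and read by flow cytometry.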

BT-474 [6] = experiment: Induction of mitochondrial membrane potential loss in human BT-474 cells assessed as depolarized cell population (P1) at 2.5 uM incubated for 48 hrs by JC1 staining based flow cytometry (reference value: 98.09 %); format: functional; in short: as §4
BT-474 [7] = experiment: Induction of mitochondrial membrane potential loss in human BT-474 cells assessed as depolarized cell population (P2) at 2.5 uM incubated for 48 hrs by JC1 staining based flow cytometry (reference value: 0.48 %); format: functional; in short: as §4
BT-474 [8] = experiment: Cell cycle arrest in human BT-474 cells assessed as increase in accumulation in G2/M phase at 1 uM by propidium iodide staining based flow cytometry(reference value: 19.35%); format: functional; in short: as §3
BT-474 [9] = experiment: Cell cycle arrest in human BT-474 cells assessed as increase in accumulation in S phase at 0.5 uM by propidium iodide staining based flow cytometry(reference value: 2.22%); format: functional; in short: as §3
BT-474 [10] = experiment: Cell cycle arrest in human BT-474 cells assessed as decrease in G0/G1 accumulation in phase at 1 uM by propidium iodide staining based flow cytometry(reference value: 60.53%); format: functional; parameters: scale not given: the % may be the effect or the level left; in short: as §3
BT-474 [11] = experiment: Induction of morphological changes in human BT-474 cells assessed as […] incubated for 48 hrs by phase-contrast microscope method; format: functional, cell-based; conditions: dose microM 0.5-2.5, time 48.0 hrs
In short: (§5)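 Plated at 5×10^4 cells/well, dosed after 24 h at 0.5, 1 and 2.5 μM. After 48 h, morphology was examined and photographed under phase-contrast microscopy.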

BT-474 [12] = experiment: Cell cycle arrest in human BT-474 cells assessed as increase in accumulation in G1 phase at 1 uM by propidium iodide staining based flow cytometry(reference value: 4.06%); format: functional; in short: as §3
BT-474 [13] = experiment: Cell cycle arrest in human BT-474 cells assessed as increase in accumulation in G1 phase at 0.5 uM by propidium iodide staining based flow cytometry(reference value: 4.06%); format: functional; in short: as §3
HeLa = experiment: Cytotoxicity against human HeLa cells assessed as reduction in cell viability incubated for 48 hrs by MTT assay; format: functional, cell-based; in short: as §1
BT-474 [14] = experiment: Cell cycle arrest in human BT-474 cells assessed as increase in accumulation in G2/M phase at 0.5 uM by propidium iodide staining based flow cytometry(reference value: 19.35%); format: functional; in short: as §3
BT-474 [15] = experiment: Cell cycle arrest in human BT-474 cells assessed as increase in accumulation in G2/M phase at 2.5 uM by propidium iodide staining based flow cytometry(reference value: 19.35%); format: functional; in short: as §3
BT-474 [16] = experiment: Induction of morphological changes in human BT-474 cells assessed reduction in number of viable cells incubated for 48 hrs by phase-contrast microscope method; format: functional, cell-based; conditions: dose microM 0.5-2.5, time 48.0 hrs; in short: as §5
Tubulin (Homo sapiens) [17] = target: T1, Tubulin (Homo sapiens) (UniProt P68371+Q9H4B7+P0DPH7+P68366+Q13509+Q71U36+P04350+Q3ZCM7+P07437+P68363+Q9BQE3+Q6PEY2+Q13885+Q9BVA1+Q9BUF5); experiment: Inhibition of tubulin polymerization in human BT-474 cells assessed as microtubule disruption at 2 uM by immunohistochemistry assay; format: cell-based
In short: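 Cells on glass coverslips exposed 48 h to 2 μM, with CA-4 as positive control. Fixed in 4% paraformaldehyde 20 min, permeabilized with 0.2% Triton X-100 5 min, held in methanol overnight at 4 °C, blocked in 1% BSA 60 min. Stained with α-tubulin antibody (1:1000, 2 h) then FITC anti-mouse secondary 1 h; microtubule network imaged by confocal microscopy.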

BT-474 [18] = experiment: Cell cycle arrest in human BT-474 cells assessed as increase in accumulation in S phase at 2.5 uM by propidium iodide staining based flow cytometry(reference value: 2.22%); format: functional; in short: as §3
BT-474 [19] = experiment: Induction of morphological changes in human BT-474 cells assessed as loss of cell-cell adhesion incubated for 48 hrs by phase-contrast microscope method; format: functional, cell-based; conditions: dose microM 0.5-2.5, time 48.0 hrs; in short: as §5
BT-474 [20] = experiment: Induction of mitochondrial membrane potential loss in human BT-474 cells assessed as depolarized cell population (P1) at 1 uM incubated for 48 hrs by JC1 staining based flow cytometry (reference value: 98.09 %); format: functional; in short: as §4
Tubulin (Homo sapiens) [21] = target: T1, Tubulin (Homo sapiens); experiment: Inhibition of tubulin (unknown origin) polymerization by cell free in vitro assay; format: protein-complex assay
BT-474 [22] = experiment: Induction of apoptosis in human BT-474 cells assessed as membrane bleeding incubated for 48 hrs by acridine orange/ethidium bromide double staining-based fluorescence microscopic analysis; format: functional, cell-based; conditions: dose microM 0.5-2.5, time 48.0 hrs; in short: as §2
BT-474 [23] = experiment: Induction of apoptosis in human BT-474 cells assessed as chromatin condensation incubated for 48 hrs by acridine orange/ethidium bromide double staining-based fluorescence microscopic analysis; format: functional, cell-based; conditions: dose microM 0.5-2.5, time 48.0 hrs; in short: as §2
BT-474 [24] = experiment: Cell cycle arrest in human BT-474 cells assessed as increase in accumulation in G1 phase at 2.5 uM by propidium iodide staining based flow cytometry(reference value: 4.06%); format: functional; in short: as §3
BT-474 [25] = experiment: Cell cycle arrest in human BT-474 cells assessed as decrease in G0/G1 accumulation in phase at 0.5 uM by propidium iodide staining based flow cytometry(reference value: 60.53%); format: functional; parameters: scale not given: the % may be the effect or the level left; in short: as §3
HaCaT = experiment: Cytotoxicity against human HaCaT cells assessed as reduction in cell viability incubated for 48 hrs by MTT assay; format: functional, cell-based; in short: as §1

O=C(c1cn(Cc2cccc(Oc3ccccc3)c2)nn1)N1CCN(S(=O)(=O)c2ccc(Br)cc2)CC1
IC50 (BT-474 [1]): 990 nM
Activity (BT-474 [2]): Active
Activity (BT-474 [3]): Dose-dependent effect
Activity (BT-474 [4]): 9.09%
Activity (BT-474 [5]): 61.44%
Activity (BT-474 [6]): 10.81%
Activity (BT-474 [7]): 89.84%
Activity (BT-474 [8]): 62.72%
Activity (BT-474 [9]): 7.02%
Activity (BT-474 [10]): 9.64%
Activity (BT-474 [11]): Active
Activity (BT-474 [12]): 9.41%
Activity (BT-474 [13]): 11%
IC50 (HeLa): 1020 nM
Activity (BT-474 [14]): 58.93%
Activity (BT-474 [15]): 63.41%
Activity (BT-474 [16]): Active
inhibition (Tubulin (Homo sapiens) [17]): Active
Activity (BT-474 [18]): 5.57%
Activity (BT-474 [19]): Active
Activity (BT-474 [20]): 41.46%
inhibition (Tubulin (Homo sapiens) [21]): Active
Activity (BT-474 [22]): Dose-dependent effect
Activity (BT-474 [23]): Dose-dependent effect
Activity (BT-474 [24]): 11.3%
Activity (BT-474 [25]): 10.83%
IC50 (HaCaT): 3.68 µM
